# Experimental data from ChEMBL document CHEMBL3272325, “Structure-activity relationships of dimeric Catharanthus alkaloids. 1. Deacetylvinblastine amide (vindesine) sulfate” (J Med Chem, 1978).
# How the values were obtained:
# [1] = system: B16; experiment: Antitumor activity against mouse B16 cells allografted in B6D2F1 mouse assessed as increase in life span at 0.648 mg/kg/day, ip administered on day 5, 9 and 13 measured for 56 days relative to untreated control; format: functional; conditions: route intraperitoneal
# In short: (§1)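 Male B6D2F1 mice implanted ip on day 0 with 0.25 mL of a 20% (w/v) B16 melanoma brei. Alkaloid sulfate salts given ip on days 1, 5, 9 or on days 5, 9, 13, groups of 10, against 30 untreated controls. Read-outs: median survival time with range of individual deaths, and percent increase in life span, with survivors counted on day 56.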
# [2] = system: B16; experiment: Antitumor activity against mouse B16 cells allografted in C57Bl/6 mouse assessed as mean survival time at 0.9 mg/kg/day, ip administered on day 1, 5 and 9 (reference value: 24.6 days); format: functional; conditions: route intraperitoneal
# [3] = system: P388; experiment: Antitumor activity against mouse P388 cells allografted in mouse assessed as increase in life span at 1.8 mg/kg/day, ip after 1 day; format: functional; conditions: 24 h, route intraperitoneal
# In short: (§2)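 P388 ascites implanted ip in mice, 10 animals per group. Sulfate salts given ip either daily on days 1-9 or as a single dose on day 1. Median life span was calculated using all deaths and survivors. Percent increase in life span was taken over untreated controls. The highest nontoxic dose was noted.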
# [4] = system: Gallus gallus; experiment: Neurotoxicity in iv dosed chicken assessed as neuromuscular disturbance by measuring loss of balance; format: organism-based; conditions: in vivo
# [5] = Antitumor activity against mouse P1534(J) cells allografted in mouse assessed as tumor growth inhibition at 0.2 mg/kg/day, ip administered from day 1 to day 9 relative to unreated control; format: functional; conditions: P1534J, route intraperitoneal, read-out: TGI
# In short: (§3)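 P1534(J) leukemia implanted subcutaneously in mice. Sulfate salts given ip daily on days 1-9. Read-out was percent inhibition of tumor growth relative to untreated controls. The highest nontoxic dose was recorded.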
# [6] = system: P388; experiment: Antitumor activity against mouse P388 cells allografted in mouse assessed as increase in life span at 0.6 mg/kg/day, ip administered from day 1 to day 9 relative to untreated control; format: functional; conditions: route intraperitoneal; in short: as §2
# [7] = system: Friend murine leukemia virus; experiment: Antimicrobial activity against Friend leukemia virus infected in mouse assessed as inhibition of spleen enlargement at 0.2 mg/kg/day, iv for 10 days relative to untreated control; format: functional; conditions: 240 h
# In short: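 DBA/2 mice bearing Friend leukemia virus were dosed iv for 10 days. Spleen enlargement was compared with untreated controls.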
# [8] = system: B16; experiment: Antitumor activity against mouse B16 cells allografted in B6D2F1 mouse assessed as mean survival time at 0.389 mg/kg/day, ip administered on day 1, 5 and 9 (reference value: 20.0 days); format: functional; conditions: route intraperitoneal; in short: as §1
# [9] = system: P388; experiment: Antitumor activity against mouse P388 cells allografted in mouse assessed as increase in life span at 0.10 mg/kg/day, ip administered from day 1 to day 9 relative to untreated control; format: functional; conditions: route intraperitoneal; in short: as §2
# [10] = Acute toxicity in rat; format: organism-based; conditions: in vivo
# [11] = Toxicity in ip dosed mouse allografted with mouse p388 cells administered from day 1 to day 9; format: organism-based; conditions: in vivo, read-out: MNTD; in short: as §2
# [12] = system: B16; experiment: Antitumor activity against mouse B16 cells allografted in B6D2F1 mouse assessed as increase in life span at 1.08 mg/kg/day, ip administered on day 1, 5 and 9 measured for 56 days relative to untreated control; format: functional; conditions: route intraperitoneal; in short: as §1
# [13] = system: P388; experiment: Antitumor activity against mouse P388 cells allografted in mouse assessed as increase in life span at 0.9 mg/kg/day, ip administered from day 1 to day 9 relative to untreated control; format: functional; conditions: route intraperitoneal; in short: as §2
# [14] = Toxicity in ip dosed mouse allografted with mouse p388 cells after 1 day; format: organism-based; conditions: in vivo, read-out: MNTD; in short: as §2
# [15] = system: B16; experiment: Antitumor activity against mouse B16 cells allografted in B6D2F1 mouse assessed as mean survival time at 1.8 mg/kg/day, ip administered on day 5, 9 and 13 (reference value: 20.0 days); format: functional; conditions: route intraperitoneal; in short: as §1
# [16] = system: P388; experiment: Antitumor activity against mouse P388 cells allografted in mouse assessed as increase in life span at 0.4 mg/kg/day, ip administered from day 1 to day 9 relative to untreated control; format: functional; conditions: route intraperitoneal; in short: as §2
# [17] = system: B16; experiment: Antitumor activity against mouse B16 cells allografted in C57Bl/6 mouse assessed as mean survival time at 0.9 mg/kg/day, ip administered on day 5, 9 and 13 (reference value: 21.5 days); conditions: route intraperitoneal
# [18] = system: P388; experiment: Antitumor activity against mouse P388 cells allografted in mouse assessed as increase in life span at 13.5 mg/kg/day, ip after 1 day; format: functional; conditions: 24 h, route intraperitoneal
# [19] = Antitumor activity against mouse Gardner lymphosarcoma cell allografted in mouse at 0.2 to 0.3 mg/kg/day, ip; format: functional; conditions: route intraperitoneal
# In short: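 Ridgeway osteogenic sarcoma and Gardner lymphosarcoma in mice, with sulfate salts given ip daily on days 1-9. Tumor growth inhibition versus controls scored in bands: +++ = 75-100%, ++ = 50-75%, ± = under 25%.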
# [20] = Toxicity in ip dosed mouse allografted with mouse P1534(J) cells administered from day 1 to day 9; format: organism-based; conditions: in vivo, read-out: MNTD; in short: as §3
# [21] = system: P388; experiment: Antitumor activity against mouse P388 cells allografted in mouse assessed as increase in life span at 9 mg/kg/day, ip after 1 day; format: functional; conditions: 24 h, route intraperitoneal; in short: as §2
smiles,measurement,setting,value
CC[C@]1(O)C[C@@H]2CN(CCc3c([nH]c4ccccc34)[C@@](C(=O)OC)(c3cc4c(cc3OC)N(C)[C@H]3[C@@](O)(C(N)=O)[C@H](O)[C@]5(CC)C=CCN6CC[C@]43[C@@H]65)C2)C1.O=S(=O)(O)O [VINDESINE SULFATE],ILS at 0.648 mg/kg/day,[1],35%
same,MST,[2],39.3 days
same,ILS at 1.8 mg/kg/day,[3],54%
same,Activity,[4],Non-toxic
same,inhibition in vivo at 0.2 mg/kg/day,[5],74%
same,ILS at 0.6 mg/kg/day,[6],213%
same,inhibition in vivo at 0.2 mg/kg/day,[7],80%
same,MST,[8],37 days
same,ILS at 0.1 mg/kg/day,[9],109%
same,LD50,[10],2 mg/kg
same,MTD,[11],0.9 mg/kg/day
same,ILS at 1.08 mg/kg/day,[12],110%
same,ILS at 0.9 mg/kg/day,[13],177%
same,MTD at 24 h,[14],13.5 mg/kg/day
same,MST,[15],39 days
same,ILS at 0.4 mg/kg/day,[16],172%
same,MST,[17],38.3 days
same,ILS at 13.5 mg/kg/day,[18],231%
same,TGI,[19],75%
same,MTD,[20],0.25 mg/kg/day
same,ILS at 9 mg/kg/day,[21],190%
